ChEMBL document CHEMBL1123650, “In vivo characterization of hydroxamic acid inhibitors of 5-lipoxygenase” (J Med Chem, 1987)
The source made the active and inactive calls. No cut-off for these calls is given here.

How the values were obtained:
[1] = system: Rattus norvegicus; experiment: Inhibition of leukotriene biosynthesis was determined in vivo with the rat peritoneal anaphylaxis model administered perorally at 100 mg/kg; not significant; type: functional, organism-based; design: dose 100 mg/kg
Summary of the method: (§1)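 Fasted male Sprague-Dawley rats sensitized ip with rabbit anti-BSA in PBS pH 7.1, then challenged ip 3 h later with BSA (4 mg) in PBS containing 30 mM L-cysteine. Compound in 0.2% methylcellulose given by gavage 1 h before challenge; 6–8 rats per group. Peritoneal fluid collected 15 min after challenge, LTC4 measured by RIA. % inhibition vs control mean, ± SEM; significance at […].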

[2] = system: Rattus norvegicus; experiment: Plasma concentration was evaluated for corresponding carboxylic acid metabolite at 100 mg/kg dose peroral administration in rats after 60 min; type: functional, organism-based; design: dose 100 mg/kg
Summary of the method: (§2)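 Rats dosed by oral gavage, 100 mg/kg suspended in 0.2% methylcellulose (4 mL/kg). Blood taken from lateral tail vein, plasma separated. Proteins precipitated with 2 volumes methanol before reversed-phase HPLC, or plasma acidified and ether-extracted for normal-phase HPLC. Parent hydroxamate and carboxylic acid metabolite measured. Average of four determinations with range.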

[3] = system: Rattus norvegicus; experiment: Plasma concentration was evaluated for corresponding carboxylic acid metabolite at 100 mg/kg dose peroral administration in rats after 20 min; type: functional, organism-based; design: dose 100 mg/kg; summary of the method: as §2
[4] = system: Rattus norvegicus; experiment: Plasma concentration was evaluated for corresponding hydroxamic acid metabolite at 100 mg/kg dose peroral administration in rats after 20 min; type: functional, organism-based; design: dose 100 mg/kg; summary of the method: as §2
[5] = system: Rattus norvegicus; experiment: Plasma concentration was evaluated for corresponding hydroxamic acid metabolite at 100 mg/kg dose peroral administration in rats after 60 min; type: functional, organism-based; design: dose 100 mg/kg; summary of the method: as §2
[6] = biological target: T1, Polyunsaturated fatty acid 5-lipoxygenase (Rattus norvegicus, UniProt P12527); experiment: In vitro inhibitory activity against 5-lipoxygenase in rat RBL-1 cells; type: cell-based
T1 sequence (P12527 whole entry): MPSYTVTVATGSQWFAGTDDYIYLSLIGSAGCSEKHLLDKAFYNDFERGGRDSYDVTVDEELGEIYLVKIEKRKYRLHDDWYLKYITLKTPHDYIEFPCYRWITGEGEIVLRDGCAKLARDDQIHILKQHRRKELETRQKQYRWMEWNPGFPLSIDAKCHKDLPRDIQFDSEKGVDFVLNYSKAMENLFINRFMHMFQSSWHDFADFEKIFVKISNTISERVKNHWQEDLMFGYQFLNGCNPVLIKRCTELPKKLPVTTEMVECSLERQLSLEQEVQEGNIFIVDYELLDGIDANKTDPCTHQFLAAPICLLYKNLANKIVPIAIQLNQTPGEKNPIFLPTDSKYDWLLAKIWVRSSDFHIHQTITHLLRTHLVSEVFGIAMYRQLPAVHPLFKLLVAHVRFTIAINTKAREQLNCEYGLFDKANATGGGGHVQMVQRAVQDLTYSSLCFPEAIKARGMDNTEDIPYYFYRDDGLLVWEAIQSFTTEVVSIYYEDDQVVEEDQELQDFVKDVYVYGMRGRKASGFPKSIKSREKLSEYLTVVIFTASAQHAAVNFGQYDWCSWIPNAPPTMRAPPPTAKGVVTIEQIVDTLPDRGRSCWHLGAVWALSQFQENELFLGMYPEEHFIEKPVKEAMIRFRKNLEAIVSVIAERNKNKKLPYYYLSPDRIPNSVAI
Summary of the method: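 RBL-1 cell homogenate, 20000g supernatant (from 6 × 10^4 cells) in 200-μL incubations with 2% DMSO vehicle and varied inhibitor concentrations. Reaction started with radiolabeled arachidonic acid, stopped by acidification and ether extraction. Products separated from substrate by TLC and counted by scintillation. Triplicate incubations, compared against mean of vehicle controls (n = 8). IC50 with 95% confidence limits from linear regression of % inhibition vs log concentration.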

[7] = system: Rattus norvegicus; experiment: Inhibition of leukotriene biosynthesis was determined in vivo with the rat peritoneal anaphylaxis model administered perorally at 100 mg/kg; type: functional; conditions: route oral; summary of the method: as §1
[8] = system: Rattus norvegicus; experiment: Inhibition of leukotriene biosynthesis was determined in vivo with the rat peritoneal anaphylaxis model administered perorally at 100 mg/kg *p > 0.05; type: functional; conditions: route oral; summary of the method: as §1

Compound | inhibition [1] | Concentration [2] | Concentration [3] | Concentration [4] | Concentration [5] | IC50 [6] | inhibition in vivo at 100 mg/kg [7] | inhibition in vivo at 100 mg/kg [8]
CN(O)C(=O)c1ccc2ccccc2c1 | inactive | – | – | – | – | – | – | –
Cc1cc(C)c(-c2ccc(C(=O)NO)cc2)c(C)c1 | inactive | – | – | – | – | – | – | –
CC(C)Cc1ccc(CCC(=O)N(C)O)cc1 | – | 80 µM | 349 µM | < 10 µM | < 10 µM | – | – | –
CC(C)Cc1ccc(C(C)C(=O)N(C)O)cc1 (stereo not drawn) | – | 36 µM | 41 µM | 32 µM | 14 µM | 0.98 µM | 65% | –
Cc1cc(C)c(-c2ccc(/C=C/C(=O)N(C)O)cc2)c(C)c1 | inactive | – | – | – | – | 0.022 µM | – | –
CC(C(=O)N(C)O)c1ccc(OCc2ccccc2)cc1 (stereo not drawn) | – | 51 µM | 16 µM | 8.4 µM | 7.9 µM | 0.28 µM | 62% | –
CCCCOc1ccc(C(C)C(=O)N(C)O)cc1 (stereo not drawn) | – | 50 µM | 40 µM | 38 µM | 13 µM | 0.73 µM | 62% | –
CC(C)Cc1ccc(C(=O)N(C)O)cc1 | – | 404 µM | 432 µM | < 5 µM | < 5 µM | – | – | –
CC(C)Cc1ccc(C(C)C(=O)NO)cc1 (stereo not drawn) [IBUPROXAM] | inactive | 146 µM | 114 µM | 49 µM | 27 µM | 4.84 µM | – | –
CC(C)Oc1ccc(C(C)C(=O)N(C)O)cc1 (stereo not drawn) | – | – | – | – | 38 µM | 3.7 µM | 67% | –
CN(O)C(=O)/C=C/c1ccc2ccccc2c1 | – | – | – | – | – | – | – | 66%
CC(C)Cc1ccc(/C=C/C(=O)N(C)O)cc1 | – | 4.5 µM | 1.9 µM | < 4 µM | < 4 µM | – | – | –
CC(C)Cc1ccc(C(C(=O)N(C)O)C(C)C)cc1 (stereo not drawn) | – | 7.5 µM | 3.7 µM | 5 µM | 7.9 µM | – | – | –
Cc1cc(C)c(-c2ccc(C(=O)N(C)O)cc2)c(C)c1 | – | – | – | – | – | 0.06 µM | 41% | –
CC(C)Cc1ccc(C(C)(C)C(=O)N(C)O)cc1 | – | < 1 µM | 9.3 µM | 5.8 µM | < 1 µM | – | – | –
COc1ccc2cc(C(C)C(=O)N(C)O)ccc2c1 (stereo not drawn) | – | 4 µM | 3 µM | 1.7 µM | 1.3 µM | 0.41 µM | 52% | –
CC(C)Cc1ccc(C(C)C(=O)N(O)C(C)C)cc1 (stereo not drawn) | – | < 4 µM | < 4 µM | < 4 µM | < 4 µM | – | – | –
CC(C)Cc1ccc(CC(=O)N(C)O)cc1 | – | 138 µM | 162 µM | 46 µM | 12 µM | – | – | –
